Measurements reported in ChEMBL document CHEMBL4219127, “Structural design, synthesis and substituent effect of hydrazone-N-acylhydrazones reveal potent immunomodulatory agents” (Bioorg Med Chem, 2018).
The source made the active and inactive calls. No cut-off for these calls is given here.

Tests used:
[1] = Cytotoxicity against BALB/c mouse J774 cells assessed as reduction in cell viability after 72 hrs by alamarBlue assay; type: cell-based
Outline: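 J774 murine macrophages, 1×10^4 cells/well in DMEM + 10% FBS, pre-incubated 24 h at 37°C, 5% CO2; compounds 100–0.41 μM in triplicate for 72 h. AlamarBlue added for 4 h, absorbance at 570 and 600 nm; gentian violet positive control. CC50 from three independent experiments.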

[2] = test system: J774; test: Antiinflammatory activity in BALB/c mouse J774 cells assessed as inhibition of LPS/IFNgamma-induced nitric oxide production at 20 uM after 24 hrs by Griess method relative to control; type: functional; details: J774, 24 h
Outline: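 J774 macrophages, 2×10^5 cells/well in DMEM + 10% FBS, allowed to settle 2 h at 37°C, 5% CO2; stimulated with LPS (E. coli 0111:B4, 500 ng/mL) plus IFNγ (5 ng/mL) with compound present (primary screen at 20 μM). Nitrite measured by Griess in supernatants at 24 h; % inhibition against stimulated untreated control.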

[3] = test system: Splenocyte; test: Immunomodulatory activity in BALB/c mouse splenocytes assessed as inhibition of concanavalin A-induced lymphocyte proliferation by measuring [3H]-thymidine uptake after 48 to 72 hrs by scintillation counting analysis; type: functional, cell-based
Outline: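 BALB/c splenocytes at 1×10^6 cells/well, in triplicate, stimulated with Con A (2 μg/mL) or anti-CD3/CD28 beads (1:1 bead:cell) with compound at 12–0.04 μM. After 48 h, 1 μCi 3H-thymidine added for a further 18 h; scintillation counting. Proliferation as % uptake versus untreated; dexamethasone control. IC50 from three independent experiments.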

[4] = test system: Splenocyte; test: Antiinflammatory activity in BALB/c mouse splenocytes assessed as inhibition of concanavalin A-induced IFN-gamma level at 10 uM after 48 hrs by ELISA; type: functional, cell-based
Outline: (§1)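 Splenocytes from BALB/c mice at 5×10^6 cells/well in DMEM, stimulated with Con A 5 µg/mL, with compound at 10, 5 and 2.5 µM. Cell-free supernatants collected at 48 h and stored at -80 °C. IL-2, IL-4, IL-10, IL-17 and IFNγ measured by sandwich ELISA. Dexamethasone control at 10 µM (1.0 µM for IL-2). Mean±S.E.M. from one of two experiments.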

[5] = test system: Splenocyte; test: Antiinflammatory activity in BALB/c mouse splenocytes assessed as inhibition of concanavalin A-induced IL-17A level at 10 uM after 48 hrs by ELISA; type: functional, cell-based; outline: as §1
[6] = test system: Splenocyte; test: Antiinflammatory activity in BALB/c mouse splenocytes assessed as inhibition of concanavalin A-induced IL-2 level at 1 uM after 48 hrs by ELISA; type: functional, cell-based; outline: as §1
[7] = test system: Splenocyte; test: Antiinflammatory activity in BALB/c mouse splenocytes assessed as inhibition of concanavalin A-induced IL-4 level at 10 uM after 48 hrs by ELISA; type: functional, cell-based; outline: as §1
[8] = test system: Splenocyte; test: Antiinflammatory activity in BALB/c mouse splenocytes assessed as inhibition of concanavalin A-induced IL-10 level at 10 uM after 48 hrs by ELISA; type: functional, cell-based; outline: as §1
[9] = test system: Mus musculus; test: Antiinflammatory activity in carrageenan-induced BALB/c mouse peritonitis model assessed as reduction in number of neutrophils in peritoneal fluid at 80 mg/kg, ip pretreated for 1 hr followed by carrageenan challenge measured after 4 hrs by hematoxylin and eosin staining-based assay relative to control; type: functional
Outline: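 Male BALB/c mice were dosed orally with compound (20 or 80 mg/kg) or vehicle; indomethacin 80 mg/kg was given ip. One hour later, carrageenan (250 µL of 1.0 mg/mL) was injected ip. Peritoneal lavage with 2 mL saline at 4 h. Total leukocytes counted in Neubauer chamber with Trypan blue; neutrophils by blinded 200-cell differential on H&E-stained cytospins.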

| SMILES | CC50 at 72 h [1] [µM] | inhibition at 20 µM [2] [%] | IC50 [3] [µM] | further results |
| --- | --- | --- | --- | --- |
| CC(/C=N/Nc1ccc([N+](=O)[O-])cc1)=N\NC(=O)c1ccccc1Oc1ccccc1 | > 100 | 5.5 | > 12 |  |
| CC(/C=N/Nc1ccc([N+](=O)[O-])cc1)=N\NC(=O)c1ccccc1Cl | > 100 | 39.4 | > 12 |  |
| CC(/C=N/Nc1ccc([N+](=O)[O-])cc1)=N\NC(=O)c1ccccc1F | > 100 | 5.3 | > 12 |  |
| CC(/C=N/Nc1ccc([N+](=O)[O-])cc1)=N\NC(=O)c1ccccc1O | 29.5 | 59.7 | 1.64 |  |
| CC(/C=N/Nc1ccc([N+](=O)[O-])cc1)=N\NC(=O)c1cccc(C)c1 | > 100 | 9.3 | > 12 |  |
| CN(C)c1ccc(C(=C2C=CC(=[N+](C)C)C=C2)c2ccc(N(C)C)cc2)cc1 [GENTIAN VIOLET] | 4.1 |  |  |  |
| CC(/C=N/Nc1ccc([N+](=O)[O-])cc1)=N\NC(=O)c1ccc(C(C)(C)C)cc1 | > 100 | 4.8 | > 12 |  |
| C[C@@H]1C[C@H]2[C@@H]3CCC4=CC(=O)C=C[C@]4(C)[C@@]3(F)[C@@H](O)C[C@]2(C)[C@@]1(O)C(=O)CO [DEXAMETHASONE] | 91.1 | 69.8 | 0.001 | inhibition [4]: Active; inhibition [5]: Active; inhibition [6]: Active; inhibition [7]: Active; inhibition [8]: Active |
| CC(/C=N/Nc1ccc([N+](=O)[O-])cc1)=N\NC(=O)c1ccc(N)cc1 | 75 | 12.8 | > 12 |  |
| CC(/C=N/Nc1ccc([N+](=O)[O-])cc1)=N\NC(=O)c1ccccc1C | > 100 | 21.9 | 6 |  |
| CC(/C=N/N(C)c1ccc([N+](=O)[O-])cc1)=N\NC(=O)c1cc([N+](=O)[O-])cc([N+](=O)[O-])c1 | 39 | 51 | 1.11 |  |
| CC(/C=N/Nc1ccc([N+](=O)[O-])cc1)=N\NC(=O)c1ccccc1 | > 100 | 31.4 | > 12 |  |
| CC(/C=N/Nc1ccc([N+](=O)[O-])cc1)=N\NC(=O)c1ccccc1N | 29.8 | 39.3 | 4.9 |  |
| CC(/C=N/N(C)c1ccc([N+](=O)[O-])cc1)=N\NC(=O)c1ccccc1O | 31.5 | 41 | 3.12 |  |
| COc1ccc2c(c1)c(CC(=O)O)c(C)n2C(=O)c1ccc(Cl)cc1 [INDOMETHACIN] |  |  |  | inhibition in vivo at 80 mg/kg [9]: 35.9% |
| COc1cc(C(=O)N/N=C(C)/C=N/Nc2ccc([N+](=O)[O-])cc2)ccc1O | > 100 | 6.6 | 5.1 |  |
| COc1ccc(C(=O)N/N=C(C)/C=N/Nc2ccc([N+](=O)[O-])cc2)cc1 | > 100 | 7.5 | > 12 |  |
| CC(/C=N/Nc1ccc([N+](=O)[O-])cc1)=N\NC(=O)c1ccc([N+](=O)[O-])cc1 | > 100 | 39.1 | 0.98 |  |
| CC(/C=N/Nc1ccc([N+](=O)[O-])cc1)=N\NC(=O)c1ccc(Cl)cc1 | 63.9 | 23 | 4.2 |  |
| CC(/C=N/Nc1ccc([N+](=O)[O-])cc1)=N\NC(=O)c1ccc(O)cc1 | 51 | 43.8 | 1.51 |  |
| CC(/C=N/Nc1ccc([N+](=O)[O-])cc1)=N\NC(=O)c1ccc(C(F)(F)F)cc1 | 78.7 | 18.7 | > 12 |  |
| CC(/C=N/Nc1ccc([N+](=O)[O-])cc1)=N\NC(=O)c1ccccc1I | 40 | 56.8 | 2.98 |  |
| CC(/C=N/N(C)c1ccc([N+](=O)[O-])cc1)=N\NC(=O)c1ccc(N)cc1 | 51.7 | 3.6 | > 12 |  |
| CC(/C=N/Nc1ccc([N+](=O)[O-])cc1)=N\NC(=O)c1ccccc1Nc1ccccc1 | > 100 | 14.1 |  |  |
| CC(/C=N/Nc1ccc([N+](=O)[O-])cc1)=N\NC(=O)c1ccc(N(C)C)cc1 | > 100 | 25.6 | > 12 |  |
| CC(/C=N/Nc1ccc([N+](=O)[O-])cc1)=N\NC(=O)c1ccc2c(c1)OCO2 | > 100 | 23.2 | > 12 |  |
